Published values collected from several papers.
Each line is one published result; the experiments were not run side by side.
ALOX15: Polyunsaturated fatty acid lipoxygenase ALOX15 (ALOX15, Homo sapiens, UniProt P16050)
Sialidase-4: Sialidase-4 (Homo sapiens, UniProt Q8WWR8)
ache: Acetylcholinesterase (ache, Electrophorus electricus, UniProt O42275)

| SMILES | target | assay | setting | IC50 |
| --- | --- | --- | --- | --- |
| CCOC(=O)c1ccccc1-c1c2ccc(=O)cc-2oc2cc(OCCCNC(=O)C(OC(=O)c3ccccc3)C3CC3)ccc12 (centres unmarked) | ALOX15 | enzyme activity, inhibitor, absorbance | – | 43.7 µM |
| CC(C)(C)CN[C@H]1[C@H]([C@H](O)[C@H](O)CO)OC(C(=O)O)=C[C@@H]1O | Sialidase-4 | enzyme activity, inhibitor | – | 40 µM |
| CC(C(=O)O)n1nc(Cn2cc3cc(OCCF)c(Cl)cc3n2)c2ccccc2c1=O (racemic) | Sphingosine 1-phosphate receptor 1 (S1PR1, Homo sapiens, UniProt P21453) | ligand displacement, radioligand | cell membranes | > 1 µM |
| Fc1ccc(Cn2cc(COc3ccc(-c4nnc(-c5ccccc5)o4)cc3)nn2)cc1 | ache | enzyme activity, inhibitor, Ellman | – | > 100 µM |
| CC(C)(C)c1cn([C@H]2[C@H]([C@H](O)[C@H](O)CO)OC(C(=O)O)=C[C@@H]2O)nn1 | Sialidase-4 | enzyme activity, inhibitor | – | 80 µM |
| CCN(C)C(=O)Oc1ccc(CCC(=O)N(CC)Cc2ccccc2)cc1OC | ache | enzyme activity, inhibitor, Ellman | – | 13.8 µM |
| CCOC(=O)c1ccccc1-c1c2ccc(=O)cc-2oc2cc(OCCCNc3c(-c4ccc([N+](=O)[O-])cc4)nc4ccccn34)ccc12 | ALOX15 | enzyme activity, inhibitor, absorbance | – | > 100 µM |
| O=[N+]([O-])c1ccc(-c2nnc(-c3ccc(OCc4cn(Cc5ccc(F)cc5)nn4)cc3)o2)cc1 | ache | enzyme activity, inhibitor, Ellman | – | > 100 µM |
| CCOC(=O)c1ccccc1-c1c2ccc(=O)cc-2oc2cc(OCCCNc3c(-c4ccc5ccccc5c4)nc4ccccn34)ccc12 | ALOX15 | enzyme activity, inhibitor, absorbance | – | > 100 µM |
| COc1ccc(/C=C/C(=O)N2CCCC(NC(=O)OC(C)(C)C)C2)cc1OC (centres unmarked) | ache | enzyme activity, inhibitor, Ellman | – | > 50 µM |
| Cc1cn([C@H]2[C@H]([C@H](O)[C@H](O)CO)OC(C(=O)O)=C[C@@H]2O)nn1 | Sialidase-4 | enzyme activity, inhibitor | – | 26 µM |
| O=C(N1CCC2(CC1)C[C@@H](CN1CCCCS1(=O)=O)CCO2)C1(c2ccccc2)CCCC1 | ATP-dependent RNA helicase DDX3X (DDX3X, Homo sapiens, UniProt O00571) | ATPase activity, inhibitor | – | > 50 µM |
| CC(C)(C)NC(=O)N[C@H]1[C@H]([C@H](O)[C@H](O)CO)OC(C(=O)O)=C[C@@H]1O | Sialidase-4 | enzyme activity, inhibitor | – | > 500 µM |
| CCN(C)C(=O)Oc1ccc(/C=C/C(=O)NC2CCN(Cc3ccccc3)CC2)cc1OC | ache | enzyme activity, inhibitor, Ellman | – | 3.9 µM |
| c1ccc(Cn2cc(COc3ccc(-c4nnc(-c5ccccc5)o4)cc3)nn2)cc1 | ache | enzyme activity, inhibitor, Ellman | – | > 100 µM |
| O=C(O)C1=C[C@H](O)[C@@H](NCc2ccc(-c3ccccc3)cc2)[C@H]([C@H](O)[C@H](O)CO)O1 | Sialidase-4 | enzyme activity, inhibitor | – | 260 µM |
| CCN(C)C(=O)Oc1ccc(CCC(=O)N2CCc3ccccc3C2)cc1OC | ache | enzyme activity, inhibitor, Ellman | – | 10.6 µM |
